Assay results as given in ChEMBL document CHEMBL1144562, “Synthesis of a new class of 2-anilino substituted nicotinyl arylsulfonylhydrazides as potential anticancer and antibacterial agents” (2007).
≈ marks a conversion by molar mass, not a printed value.

Columns and labels:
NCI-H460 = assay: Antitumor activity against NCI-H460 cells; assay type: functional; details: Homo sapiens
A498 = assay: Antitumor activity against A498 cells; assay type: functional; details: Homo sapiens
HCT-116 = assay: Antitumor activity against HCT116 cells; assay type: functional; details: Homo sapiens
DU-145 = assay: Antitumor activity against DU145 cells; assay type: functional; details: Homo sapiens
Pseudomonas aeruginosa = assay: Antibacterial activity against Pseudomonas aeruginosa MTCC 424 after 18 hrs; assay type: functional; details: MTCC 424, 18 h
Summary of the method: (§1)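 Disc diffusion (Kirby–Bauer) on Mueller-Hinton agar inoculated with fresh bacteria at 1-5 × 10^4 cfu mL-1. Compounds were dissolved in DMF at a range of concentrations, and discs were placed in triplicate. Plates were incubated at 30 °C for 18 h. MIC was taken as the lowest concentration giving no visible bacterial growth on the plate.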

[1] = tested on: Staphylococcus epidermidis; assay: Antibacterial activity against Staphylococcus epidermidis MTCC 435 after 18 hrs; assay type: functional; details: MTCC 435, 18 h; summary of the method: as §1
MOLT-4 = assay: Antitumor activity against MOLT4 cells; assay type: functional; details: Homo sapiens
[2] = Antitumor activity against HL60 (TB) cells; assay type: functional, HL-60(TB); details: Homo sapiens, HL-60
Summary of the method: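 NCI 60-cell-line in vitro screen (leukaemia subpanel). Compound tested at five 10-fold dilutions from 10^-4 to 10^-8 M. Dose-response parameters: GI50 (concentration giving 50% net growth inhibition), TGI (total growth inhibition) and LC50 (50% net cell death), each reported as log10 of molar concentration.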

HOP-62 = assay: Antitumor activity against HOP62 cells; assay type: functional; details: Homo sapiens
[3] = Antitumor activity against NCI-H322 cells; assay type: functional; details: Homo sapiens
PC-3 = assay: Antitumor activity against PC3 cells; assay type: functional; details: Homo sapiens
SK-OV-3 = assay: Antitumor activity against SKOV3 cells; assay type: functional; details: Homo sapiens
Summary of the method: (§2)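 Tested in the NCI 60-human-tumour-cell-line panel at five concentrations, in 10-fold dilutions from 10^-4 to 10^-8 M. Three parameters were taken from the dose-response data, each as log10 of the molar concentration: GI50 (50% net growth inhibition), TGI (total growth inhibition) and LC50 (50% net cell death).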

SR = assay: Antitumor activity against SR cells; assay type: functional; details: Homo sapiens; summary of the method: as §2
CAKI-1 = assay: Antitumor activity against CAKI1 cells; assay type: functional; details: Homo sapiens
ACHN = assay: Antitumor activity against ACHN cells; assay type: functional; details: Homo sapiens
Vibrio = assay: Antibacterial activity against Vibrio species after 18 hrs; assay type: functional; summary of the method: as §1
SF-539 = assay: Antitumor activity against SF539 cells; assay type: functional; details: Homo sapiens
A549 = assay: Antitumor activity against A549 cells; assay type: functional; details: Homo sapiens
SK-MEL-28 = assay: Antitumor activity against SK-MEL-28 cells; assay type: functional; details: Homo sapiens
M14 = assay: Antitumor activity against M14 cells; assay type: functional; details: Homo sapiens
MCF7 = assay: Antitumor activity against MCF7 cells; assay type: functional; details: Homo sapiens
KM12 = assay: Antitumor activity against KM12 cells; assay type: functional; details: Homo sapiens
NCI-H226 = assay: Antitumor activity against NCI-H226 cells; assay type: functional; details: Homo sapiens
OVCAR-4 = assay: Antitumor activity against OVCAR4 cells; assay type: functional; details: Homo sapiens
OVCAR-3 = assay: Antitumor activity against OVCAR-3 cells; assay type: functional; details: Homo sapiens
T47D = assay: Antitumor activity against T47D cells; assay type: functional; details: Homo sapiens; summary of the method: as §2
BT-549 = assay: Antitumor activity against BT549 cells; assay type: functional; details: Homo sapiens
SNB-19 = assay: Antitumor activity against SNB19 cells; assay type: functional; details: Homo sapiens; summary of the method: as §2
UACC-257 = assay: Antitumor activity against UACC257 cells; assay type: functional; details: Homo sapiens; summary of the method: as §2
CCRF-CEM = assay: Antitumor activity against CCRF-CEM cells; assay type: functional; details: Homo sapiens
[4] = Antitumor activity against MALME 3M cells; assay type: functional; details: Homo sapiens
U-251 = assay: Antitumor activity against U251 cells; assay type: functional; details: Homo sapiens; summary of the method: as §2
HOP-92 = assay: Antitumor activity against HOP92 cells; assay type: functional; details: Homo sapiens
HT-29 = assay: Antitumor activity against HT29 cells; assay type: functional; details: Homo sapiens
MDA-MB-231 = assay: Antitumor activity against MDA-MB-231 cells; assay type: functional; details: Homo sapiens
SK-MEL-5 = assay: Antitumor activity against SK-MEL-5 cells; assay type: functional; details: Homo sapiens; summary of the method: as §2
SF-295 = assay: Antitumor activity against SF295 cells; assay type: functional; details: Homo sapiens
Hs-578T = assay: Antitumor activity against HS578T cells; assay type: functional; details: Homo sapiens
HCC 2998 = assay: Antitumor activity against HCC2998 cells; assay type: functional; details: Homo sapiens
786-0 = assay: Antitumor activity against 786-0 cells; assay type: functional; details: Homo sapiens
[5] = read-out: Log LC50 (the source's name) (converted)

For `CC(=O)Nc1ccc(S(=O)(=O)NNC(=O)c2cccnc2Nc2ccc(Cl)cc2)cc1`, the GI50 (NCI-H460) was 4.68 µM, the LC50 (NCI-H460) was > 100 µM and the TGI (NCI-H460; read-out: Log TGI (converted)) was > 100 µM. For the same compound, the GI50 (A498) was 18.6 µM, the LC50 (A498) was > 100 µM and the TGI (A498; read-out: Log TGI (converted)) was > 100 µM. For the same compound, the GI50 (HCT-116) was 7.24 µM, the LC50 (HCT-116) was > 100 µM and the TGI (HCT-116; read-out: Log TGI (converted)) was > 100 µM. For the same compound, the GI50 (DU-145) was 34.7 µM, the LC50 (DU-145) was > 100 µM and the TGI (DU-145; read-out: Log TGI (converted)) was > 100 µM. For the same compound, the MIC (Pseudomonas aeruginosa) was > 25 µg/mL, the MIC [1] was 22 µg/mL (≈ 47.8 µM) and the GI50 (MOLT-4) was 50.1 µM. For the same compound, the LC50 (MOLT-4) was > 100 µM, the TGI (MOLT-4; read-out: Log TGI (converted)) was > 100 µM and the GI50 [2] was 9.77 µM. The LC50 [2] was > 100 µM, the TGI ([2]; read-out: Log TGI (converted)) was > 100 µM and the GI50 (HOP-62) was > 100 µM. For the same compound, the CC50 (HOP-62; [5]) was > 100 µM, the TGI (HOP-62; read-out: Log TGI (converted)) was > 100 µM and the GI50 [3] was > 100 µM. For the same compound, the CC50 [3, 5] was > 100 µM, the TGI ([3]; read-out: Log TGI (converted)) was > 100 µM and the GI50 (PC-3) was 29.5 µM. The LC50 (PC-3) was > 100 µM, the TGI (PC-3; read-out: Log TGI (converted)) was > 100 µM and the GI50 (SK-OV-3) was 57.5 µM. The CC50 (SK-OV-3; [5]) was > 100 µM, the TGI (SK-OV-3; read-out: Log TGI (converted)) was > 100 µM and the GI50 (SR) was 6.31 µM. The LC50 (SR) was > 100 µM, the TGI (SR; read-out: Log TGI (converted)) was > 100 µM and the GI50 (CAKI-1) was 9.12 µM. For the same compound, the LC50 (CAKI-1) was > 100 µM, the TGI (CAKI-1; read-out: Log TGI (converted)) was > 100 µM and the GI50 (ACHN) was 52.5 µM. The LC50 (ACHN) was > 100 µM, the TGI (ACHN; read-out: Log TGI (converted)) was 75.9 µM and the MIC (Vibrio) was 18 µg/mL (≈ 39.1 µM). For the same compound, the GI50 (SF-539) was 15.5 µM, the LC50 (SF-539) was > 100 µM and the TGI (SF-539; read-out: Log TGI (converted)) was 75.9 µM. For the same compound, the GI50 (A549) was 32.4 µM, the LC50 (A549) was > 100 µM and the TGI (A549; read-out: Log TGI (converted)) was > 100 µM. The GI50 (SK-MEL-28) was 23.4 µM, the LC50 (SK-MEL-28) was > 100 µM and the TGI (SK-MEL-28; read-out: Log TGI (converted)) was > 100 µM. The GI50 (M14) was 11.5 µM, the LC50 (M14) was > 100 µM and the TGI (M14; read-out: Log TGI (converted)) was > 100 µM. For the same compound, the GI50 (MCF7) was 4.37 µM, the LC50 (MCF7) was > 100 µM and the TGI (MCF7; read-out: Log TGI (converted)) was > 100 µM. The GI50 (KM12) was 4.17 µM, the CC50 (KM12; [5]) was > 100 µM and the TGI (KM12; read-out: Log TGI (converted)) was > 100 µM. For the same compound, the GI50 (NCI-H226) was 42.7 µM, the CC50 (NCI-H226; [5]) was > 100 µM and the TGI (NCI-H226; read-out: Log TGI (converted)) was > 100 µM. The GI50 (OVCAR-4) was 44.7 µM, the LC50 (lethal concentration, 50%) (OVCAR-4) was > 100 µM and the TGI (OVCAR-4; read-out: Log TGI (converted)) was > 100 µM. For the same compound, the GI50 (OVCAR-3) was 3.72 µM, the CC50 (OVCAR-3; [5]) was > 100 µM and the TGI (OVCAR-3; read-out: Log TGI (converted)) was > 100 µM. For the same compound, the GI50 (T47D) was 6.31 µM, the CC50 (T47D; [5]) was > 100 µM and the TGI (T47D; read-out: Log TGI (converted)) was > 100 µM. The GI50 (BT-549) was 25.1 µM, the LC50 (BT-549) was > 100 µM and the TGI (BT-549; read-out: Log TGI (converted)) was > 100 µM. For the same compound, the GI50 (SNB-19) was 14.1 µM, the CC50 (SNB-19; [5]) was > 100 µM and the TGI (SNB-19; read-out: Log TGI (converted)) was > 100 µM. The GI50 (UACC-257) was 89.1 µM, the LC50 (UACC-257) was > 100 µM and the TGI (UACC-257; read-out: Log TGI (converted)) was > 100 µM. The LC50 (CCRF-CEM) was > 100 µM, the TGI (CCRF-CEM; read-out: Log TGI (converted)) was > 100 µM and the GI50 (CCRF-CEM; read-out: pGI50 (converted)) was 21.4 µM. For the same compound, the GI50 [4] was > 100 µM, the CC50 [4, 5] was > 100 µM and the TGI ([4]; read-out: Log TGI (converted)) was > 100 µM. The GI50 (U-251) was 24 µM, the LC50 (U-251) was > 100 µM and the TGI (U-251; read-out: Log TGI (converted)) was > 100 µM. For the same compound, the GI50 (HOP-92) was > 100 µM, the CC50 (HOP-92; [5]) was > 100 µM and the TGI (HOP-92; read-out: Log TGI (converted)) was > 100 µM. The GI50 (HT-29) was 3.98 µM, the LC50 (HT-29) was > 100 µM and the TGI (HT-29; read-out: Log TGI (converted)) was > 100 µM. The GI50 (MDA-MB-231) was 41.7 µM, the LC50 (MDA-MB-231) was > 100 µM and the TGI (MDA-MB-231; read-out: Log TGI (converted)) was > 100 µM. For the same compound, the GI50 (SK-MEL-5) was 5.62 µM, the LC50 (SK-MEL-5) was > 100 µM and the TGI (SK-MEL-5; read-out: Log TGI (converted)) was > 100 µM. The GI50 (SF-295) was 3.47 µM, the CC50 (SF-295; [5]) was > 100 µM and the TGI (SF-295; read-out: Log TGI (converted)) was > 100 µM. The GI50 (Hs-578T) was 24 µM, the CC50 (Hs-578T; [5]) was > 100 µM and the TGI (Hs-578T; read-out: Log TGI (converted)) was > 100 µM. For the same compound, the GI50 (HCC 2998) was 8.32 µM, the LC50 (HCC 2998) was > 100 µM and the TGI (HCC 2998; read-out: Log TGI (converted)) was > 100 µM. For the same compound, the GI50 (786-0) was 47.9 µM, the LC50 (lethal concentration, 50%) (786-0) was > 100 µM and the TGI (786-0; read-out: Log TGI (converted)) was > 100 µM.
